The list is not random: actives were taken first. Their share in the collection is about 2.9%.
Ecoli rRNA inh = reduced GFP signal of wild-type E. coli, primary screen, bacterial rRNA inhibitor project, GFP/RFP fluorescence, OD600, single point; E. coli WT GFP vs humanized-ribosome RFP mutants, 24 h; stronger effect = lower value; DMSO median 0, no signal -100; 1.6% of 350,000 active; GFP signal change (wild-type ribosome), % (concentration not given with the values); AID 720706, 2013;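 active = significant combined selectivity score with lowered wild-type GFP, culture density cut under 30%, mutant RFP and density less affected; inactive = any of these conditions unmet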
Cneo AK release = Cryptococcus neoformans cell lysis inducers, primary screen, AK release luminescence, single concentration; C. neoformans lysis, adenylate kinase release luminescence, 4 h; normalised: neutral wells 0, clomiphene wells 100; lysis activity, % at 15 µM; 0.2% of 360,000 active; AID 651654, 2012;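 active = mean lysis activity across replicates of at least 80%, whatever share of replicates individually reach that level; inactive = mean lysis activity below 80%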
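read-out = cell lysis signal | test system = log-phase Cryptococcus neoformans yeast cells | input = cells at 5 × 10^6 per mL | medium = fresh YPD growth medium | signal = luminescent adenylate kinase detection reagent | timing = 4 h at 37 °C static, read 1 h later | dosing = single dose | controls = Clomiphene as positive lysis control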
FGF22 binding = binders of human FGF22 protein, primary screen, FGF22 synaptogenesis inhibitor project, biophysical, thermal shift, single point. recombinant FGF22 thermal shift, SYPRO orange fluorescence; percent of sucrose octasulfate shift, DMSO zero. 1.5% of 340,000 active. activity (Tm shift, normalised), % at 9.99 µM. Fibroblast growth factor 22 (Homo sapiens), Q9HCT0;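 active = mean Tm shift, scaled 0 neutral to 100 positive control, at about 1.3% or above, every replicate too, limit read from the data; inconclusive = no clear call, values can overlap the other calls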
Target sequence (Q9HCT0 whole entry, looked up): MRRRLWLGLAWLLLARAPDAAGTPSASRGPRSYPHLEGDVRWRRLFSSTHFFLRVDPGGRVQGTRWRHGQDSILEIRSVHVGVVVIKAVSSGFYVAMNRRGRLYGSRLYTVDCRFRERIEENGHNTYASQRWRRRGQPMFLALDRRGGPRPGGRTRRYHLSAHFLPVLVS
PglD DTNB = C. jejuni PglD acetyltransferase inhibitors, primary screen, biochemical, DTNB colorimetric, single point | UDP-N-acetylbacillosamine N-acetyltransferase PglD (Campylobacter jejuni) | purified PglD enzyme, DTNB colorimetric CoA detection | inhibition, % at 12.5 µM | 0.098% of 360,000 active; in the data active = inhibition above about 16%, passing the limit was not always enough; inconclusive = no clear call, values can overlap the other calls
Vif imaging = HIV Vif self-association inhibitors, primary screen, imaging, HEK293T, single point; HEK293T cells, Vif self-association by quenched fluorescence, 24 h; inhibition, % at 7.49 µM; 0.35% of 340,000 active; in the data active = inhibition above about 50%, passing the limit was not always enough; inconclusive = no clear call, values can overlap the other calls; inactive = below about 31%
PGC1a acetyl inh = inhibitors of PGC1a acetylation signal, primary screen, cell-based, U2OS, AlphaScreen, inhibitor mode; AlphaScreen anti-acetyl-lysine; with virally co-expressed GCN5 acetyltransferase; inhibition, % at 15.6 µM; 0.17% of 350,000 active; AID 651687, 2012;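 active = every replicate shows inhibition of at least 40%; inconclusive = mean inhibition at least 40% but some replicate below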
AID977621 = growth inhibition of wild-type GFP E. coli, dose response, H69 mutant RFP, cherry-pick | activity change, negative = inhibition at 50 µM | shares compounds with Ecoli rRNA inh | 1,900 tested, under 10 active | AID 977621, 2014 | E. coli wild-type GFP strain growth, fluorescence, 24 h;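 active = Wild-type ribosome reporter drop at least double the humanized mutant ribosome reporter drop, growth loss under a set limit; inconclusive = no clear call, values can overlap the other calls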;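 note: wild-type GFP and H69 mutant RFP strains grown together 50/50 in each well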
AID977628 = E. coli growth inhibition, wild-type GFP versus h24 humanized RFP strain, dose response, h24 mutant RFP vs wild-type GFP, cherry-pick | shares compounds with Ecoli rRNA inh | activity change, negative = inhibition at 50 µM | AID 977628, 2014 | E. coli WT GFP strain growth, fluorescence, 24 h | 1,900 tested, under 10 active;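 active = compound lowering the normal-ribosome reporter at least twice as much as the humanized-ribosome reporter, growth loss under a set limit; inconclusive = no clear call, values can overlap the other calls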;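 note: wild-type GFP and h24 humanized RFP strains co-cultured 1 to 1 per well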
Each line names hits and unclear results; the compound was inactive in the other large screens (follow-up assays come after a bar, where shown).

COCC(=O)Nc1ccc2c(c1)C(=O)N(C)[C@@H]1CC[C@H](CC(=O)Nc3ccccc3)O[C@H]1CO2	none (no result: Vif imaging)
Cc1ccc(C(=O)OCC(=O)c2c[nH]c3ccccc23)cc1NC(=O)c1ccco1	Ecoli rRNA inh -20 (no result: Cneo AK release, PglD DTNB, PGC1a acetyl inh) | AID977628 inconclusive
CCCC(=O)Nc1ccc2c(c1)C(=O)N(C)[C@H]1CC[C@@H](CC(=O)NCCc3ccccc3)O[C@H]1CO2	none (no result: Vif imaging)
Cc1nonc1C1CCCN1C(=O)c1cc(COc2ccc(F)cc2F)on1 (stereo not given)	Ecoli rRNA inh -27 (no result: Cneo AK release, PglD DTNB) | AID977621 inconclusive
Cc1cccc(C)c1NC(=O)CNC(=O)C(C)N1CCN(c2cccc(Cl)c2)CC1 (stereo not given)	Ecoli rRNA inh -22 | AID977628 inactive
C[C@@H]1CCCCO[C@@H](CN(C)C(=O)Nc2cccc3ccccc23)[C@H](C)CN([C@@H](C)CO)C(=O)c2cc(NC(=O)Nc3cccc4ccccc34)ccc2O1	none (no result: Cneo AK release, PglD DTNB, Vif imaging)
Cc1ccc(-n2cc(CNCCN3CCOC3=O)c(-c3ccc(F)cc3)n2)cc1	Ecoli rRNA inh -18 | AID977621 inactive | AID977628 inconclusive
C/C(=N\Nc1ccc2nncn2n1)c1ccccn1	none (no result: FGF22 binding)
C[C@H]1CCCCO[C@H](CN(C)C(=O)CCCN(C)C)[C@@H](C)CN([C@@H](C)CO)C(=O)c2cc(NC(=O)Nc3cccc4ccccc34)ccc2O1	none (no result: Vif imaging) | AID977621 inconclusive | AID977628 inactive
O=C(c1cc(=O)c2ccccc2o1)N1CCN(c2ccccc2F)CC1	none (no result: Cneo AK release, PglD DTNB)
CN(C(=O)COc1ccccc1C(=O)NCCOc1ccccc1)c1ccccc1	Ecoli rRNA inh -19 (no result: Cneo AK release, PglD DTNB, PGC1a acetyl inh) | AID977621 inactive
CC(C)CNc1nc(S(=O)(=O)c2ccccc2)c(Cl)s1	Ecoli rRNA inh -40 | AID977621 inconclusive | AID977628 inactive
C[C@@H]1CN([C@@H](C)CO)C(=O)c2cc(NS(C)(=O)=O)ccc2O[C@@H](C)CCCCO[C@H]1CN(C)C(=O)c1ccccc1	none (no result: Vif imaging)
O=C(c1ccc(F)cc1)N1CCCCN2[C@H](CO)[C@H](c3ccc(-c4ccc(F)cc4)cc3)[C@@H]2C1	none (no result: Ecoli rRNA inh, FGF22 binding, Vif imaging)
Cc1ccc(S(=O)(=O)/N=C(/Nc2nc(C)cc(C)n2)N2CCOCC2)cc1	none (no result: Ecoli rRNA inh, FGF22 binding, PGC1a acetyl inh)
COc1ccc(CCNC(=O)COC(=O)Cc2ccccc2[N+](=O)[O-])cc1	none
C[C@@H]1CCCCO[C@@H](CN(C)S(=O)(=O)c2ccc(Cl)cc2)[C@H](C)CN([C@H](C)CO)C(=O)c2cc(NC(=O)Nc3ccc(F)cc3)ccc2O1	none (no result: Vif imaging)
O=C(N/N=C/c1ccco1)c1cc(-c2ccc3ccccc3c2)n[nH]1	none (no result: Ecoli rRNA inh, FGF22 binding)
C[C@@H]1CCCCO[C@H](CN(C)C(=O)CCCN(C)C)[C@@H](C)CN([C@@H](C)CO)C(=O)c2cc(NC(=O)Nc3cccc4ccccc34)ccc2O1	Ecoli rRNA inh -39 (no result: Vif imaging) | AID977621 inactive | AID977628 inconclusive
COc1ccc(C(=O)c2c(C)oc3ccc(O)cc23)cc1	Ecoli rRNA inh -22 (no result: PGC1a acetyl inh) | AID977621 inactive
Cc1ccc(-n2cc(-c3ccccc3)c3c(N4CCN(C)CC4)ncnc32)cc1	none (no result: Cneo AK release, PglD DTNB)
C[C@H](CO)N1C[C@H](C)[C@H](CN(C)C(=O)CN2CCOCC2)Oc2ncc(-c3cncnc3)cc2C1=O	none (no result: Cneo AK release, FGF22 binding, PglD DTNB, Vif imaging)
C[C@@H]1CN([C@@H](C)CO)C(=O)Cc2cc(NS(C)(=O)=O)ccc2O[C@H]1CN(C)C(=O)Nc1cccc2ccccc12	none (no result: Vif imaging)
Nc1c(Cl)cc(C2=NCCn3nc4ccccc4c32)cc1Cl	Ecoli rRNA inh -20 (no result: Vif imaging, PGC1a acetyl inh) | AID977621 inactive
O=C(O)CCCCCCCCc1cn(CC2CCCCC2)nn1	Ecoli rRNA inh -21 | AID977621 inconclusive
C[C@H]1CN(C)C(=O)Cc2cc(N)ccc2O[C@@H]1CN(C)C(=O)OC(C)(C)C	none (no result: Cneo AK release, FGF22 binding, PglD DTNB, Vif imaging, PGC1a acetyl inh)
Cc1cc(C)c(NC(=O)C(C)c2cccc(C(=O)c3ccccc3)c2)c(C)c1 (stereo not given)	Ecoli rRNA inh -17.3 (no result: Cneo AK release, PglD DTNB) | AID977621 inactive
COc1ccc(S(=O)(=O)Nc2ccc3c(c2)C(=O)N([C@@H](C)CO)C[C@@H](C)[C@H](CN(C)S(=O)(=O)c2cccs2)OCCCC[C@H](C)O3)cc1	none (no result: Vif imaging)
CCCNC(=O)Nc1ccc2c(c1)OC[C@H](C)N(C(=O)C1CCCCC1)C[C@H](C)[C@@H](OC)CN(C)C2=O	none (no result: Cneo AK release, PglD DTNB, Vif imaging)
CC(C)(C)c1ccc(S(=O)(=O)NCc2ccc(C(=O)NCc3ccccn3)cc2)cc1	Ecoli rRNA inh -25.5 (no result: Cneo AK release, PglD DTNB, PGC1a acetyl inh) | AID977621 inactive | AID977628 inactive
C[C@H](CO)N1C[C@H](C)[C@@H](CN(C)Cc2ccc3c(c2)OCO3)Oc2ccc(NC(=O)C3CC3)cc2C1=O	none (no result: Vif imaging)
COc1ccc(N2CCN(C(=O)c3ccc(NS(=O)(=O)c4ccc(F)cc4)cc3)CC2)cc1	none (no result: Ecoli rRNA inh, FGF22 binding)
O=C(Nc1ccc(Cl)cc1)N1C[C@H]2[C@@H](c3ccccc31)[C@@H](CO)N2C(=O)c1ccccn1	Ecoli rRNA inh -23 (no result: Vif imaging) | AID977621 inactive
Cc1noc(C)c1NC(=O)Nc1ccc2c(c1)C(=O)N([C@@H](C)CO)C[C@H](C)[C@@H](CN(C)S(=O)(=O)c1ccccc1)OCCCC[C@H](C)O2	none (no result: FGF22 binding, Vif imaging)
CCOC(=O)C1(Cc2cccc(Cl)c2)CCCN(C(=O)c2ccco2)C1 (stereo not given)	none
C[C@H]1CN([C@@H](C)CO)C(=O)c2cccc(NC(=O)Nc3ccc4c(c3)OCO4)c2O[C@@H]1CN(C)Cc1ccc(Oc2ccccc2)cc1	none (no result: Vif imaging)
C[C@@H]1CN([C@H](C)CO)S(=O)(=O)c2ccc(C3=CCCCC3)cc2O[C@@H]1CN(C)C(=O)C1CCC1	none (no result: Vif imaging)

Screens (PubChem BioAssay)
